Drawing on ChEMBL document CHEMBL1143333, “Amide derivatives of ethacrynic acid: synthesis and evaluation as antagonists of Wnt/beta-catenin signaling and CLL cell survival” (Bioorg Med Chem Lett, 2009), this text covers IC50 and EC50 for 42 molecules.

A short description of assay [1]: Inhibition of Wnt/beta-catenin signaling in human SW480 cells by fluorimetry.
The nature of assay [2]: Cytotoxicity against human CLL cells after 48 hrs by MTT method. It is filed as functional, cell-based. Summed up:
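Freshly isolated CLL cells plated at 2.5 × 10^5 per well and exposed to compounds for 48 h. MTT added at 1/10 volume of a 5 mg/mL stock, followed by overnight incubation at 37 °C before read-out of viability.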
In general terms: Tetrazolium assays rely on reduction of a dye to a coloured formazan, in cell work by metabolically active cells.

As to `C=C(CC)C(=O)c1ccc(OCC(=O)Nc2cc(Cl)ccc2C(=O)O)c(Cl)c1Cl`, in assay [1], the midpoint of inhibition, the IC50, lay at 9.62 µM. This molecule also registered an EC50 in assay [2] of 13.8 µM.
In the same order, the values of `C=C(CC)C(=O)c1ccc(OCC(=O)Nc2ccc(C(=O)NC(CCC(=O)OCC)C(=O)OCC)cc2)c(Cl)c1Cl` (centres undefined) are 2.61 µM and 2.1 µM.
With `C=C(CC)C(=O)c1ccc(OCC(=O)Nc2ccc(CC(=O)O)cc2)c(Cl)c1Cl`, the IC50 in assay [1] is more than 50 µM. The molecule also yielded a 50% effective concentration (EC50) in assay [2] of 3.2 µM.
In assay [1], `C=C(CC)C(=O)c1ccc(OCC(=O)Nc2ccc(S(=O)(=O)O)cc2)c(Cl)c1Cl` registered an IC50 of more than 50 µM. This molecule had an EC50 in assay [2] of more than 25 µM.
On to `C=C(CC)C(=O)c1ccc(OCC(=O)Nc2ccc(/C=C/C(=O)OCC)cc2)c(Cl)c1Cl`, for which the IC50 in assay [1] was 3.79 µM. In assay [2], this molecule yielded an EC50 of 1.7 µM.
`C=C(CC)C(=O)c1ccc(OCC(=O)Nc2ccc(/C=C/C(=O)O)cc2)c(Cl)c1Cl` yielded an IC50 in assay [1] of 2.51 µM. In addition, a half-maximal response in assay [2] (EC50) required 3 µM.
Turning to `C=C(CC)C(=O)c1ccc(OCC(=O)Nc2ccc3c(c2)C(=O)NC3=O)c(Cl)c1Cl`, the IC50 in assay [1] came to 4.88 µM. For the same molecule, the EC50 in assay [2] turned out to be 2.5 µM.
As for `C=C(CC)C(=O)c1ccc(OCC(=O)NCCc2c[nH]c3ccccc23)c(Cl)c1Cl`, the IC50 in assay [1] came to 10.7 µM. Further, the EC50 in assay [2] was determined as 5.9 µM.
In assay [1], `C=C(CC)C(=O)c1ccc(OCC(=O)Nc2ccc(C(=O)O)cn2)c(Cl)c1Cl` yielded an IC50 of more than 50 µM. The response in assay [2] was half-maximal at 14.9 µM (EC50).
In the same order, the values of `C=C(CC)C(=O)c1ccc(OCC(=O)NCO[N+](=O)[O-])c(Cl)c1Cl` are more than 50 µM and 4.1 µM.
Molecule `C=C(CC)C(=O)c1ccc(OCC(=O)Nc2ccc3c(C)cc(=O)oc3c2)c(Cl)c1Cl` gave an IC50 in assay [1] of 2.63 µM. In assay [2], this molecule displayed an EC50 of 2.8 µM.
In the same order, the values of `C=C(CC)C(=O)c1ccc(OCC(=O)Nc2ccc(O)cc2)c(Cl)c1Cl` are more than 50 µM and 6.4 µM.
In assay [1], `C=C(CC)C(=O)c1ccc(OCC(=O)Nc2ccc(C(N)=O)cc2)c(Cl)c1Cl` gave an IC50 of 4.76 µM. This molecule showed an EC50 in assay [2] of 3.7 µM.
Taken in the same sequence, the figures for `C=C(CC)C(=O)c1ccc(OCC(=O)Nc2ccc(C(=O)O)cc2)c(Cl)c1Cl` were 5.81 µM and 5 µM.
Turning to `C=C(CC)C(=O)c1ccc(OCC(=O)Nc2ccc(O)c(Cl)c2)c(Cl)c1Cl`, half-maximal inhibition in assay [1] (IC50) required 3.8 µM. In addition, in assay [2], a half-maximal response (EC50) required 5.5 µM.
`C=C(CC)C(=O)c1ccc(OCC(=O)NCC2CCC(C(=O)O)CC2)c(Cl)c1Cl` (centres undefined) gave an IC50 in assay [1] of more than 50 µM. A half-maximal effect in assay [2] (EC50) was put at 8 µM.
For the molecule `C=C(CC)C(=O)c1ccc(OCC(=O)Nc2cccc(C(=O)O)c2)c(Cl)c1Cl`, half-maximal inhibition in assay [1] (IC50) required 5.85 µM. Besides, the EC50 in assay [2] came out at 20.6 µM.
Taken in the same sequence, the figures for `C=C(CC)C(=O)c1ccc(OCC(=O)Nc2ccc(C(=O)O)c(O)c2)c(Cl)c1Cl` were more than 50 µM and more than 25 µM.
Molecule `C=C(CC)C(=O)c1ccc(OCC(=O)Nc2ccc(C(=O)OC)cc2)c(Cl)c1Cl` had an IC50 in assay [1] of 11.4 µM. In assay [2], the EC50 was determined as 4.1 µM.
In the same order, the values of `C=C(CC)C(=O)c1ccc(OCC(=O)Nc2ccc3c(c2)C(=O)c2ccccc2C3=O)c(Cl)c1Cl` are 2.97 µM and 2.1 µM.
In the same order, the values of `C=C(CC)C(=O)c1ccc(OCC(=O)NCCCN2CCCC2=O)c(Cl)c1Cl` are more than 50 µM and 13.8 µM.
Taken in the same sequence, the figures for `C=C(CC)C(=O)c1ccc(OCC(=O)NC(CS)C(=O)OCC)c(Cl)c1Cl` (centres undefined) were more than 50 µM and 4.8 µM.
In assay [1], `C=C(CC)C(=O)c1ccc(OCC(=O)Nc2ccc(/C=C/C(=O)NO)cc2)c(Cl)c1Cl` returned an IC50 of 1.81 µM. This molecule also had an EC50 in assay [2] of 2.6 µM.
In the same order, the values of `C=C(CC)C(=O)c1ccc(OCC(=O)Nc2ccc(C#N)cc2)c(Cl)c1Cl` are 6.84 µM and 7.8 µM.
Take `C=C(CC)C(=O)c1ccc(OCC(=O)Nc2ccc(Cl)c(C(=O)O)c2)c(Cl)c1Cl`: in assay [1], the IC50 was more than 50 µM. In assay [2], this molecule returned an EC50 of 15.9 µM.
The molecule `C=C(CC)C(=O)c1ccc(OCC(=O)NCCO)c(Cl)c1Cl` displayed an IC50 in assay [1] of more than 50 µM. Besides, in assay [2], the EC50 was more than 25 µM.
As to `C=C(CC)C(=O)c1ccc(OCC(=O)Nc2ccc(C(C)=O)cc2)c(Cl)c1Cl`, the IC50 in assay [1] was 5.06 µM. This molecule came in with an EC50 in assay [2] of 3.9 µM.
`C=C(CC)C(=O)c1ccc(OCC(=O)Nc2nc(/C(=N\OC)C(=O)O)cs2)c(Cl)c1Cl` showed an IC50 in assay [1] of more than 50 µM. In addition, the EC50 in assay [2] is more than 25 µM.
As to `C=C(CC)C(=O)c1ccc(OCC(=O)Nc2nc3ccccc3s2)c(Cl)c1Cl`, the IC50 in assay [1] was found to be 4.86 µM. The molecule also returned a concentration for a half-maximal effect (EC50) in assay [2] of 1.5 µM.
Regarding `C=C(CC)C(=O)c1ccc(OCC(=O)NCCN2CCOCC2)c(Cl)c1Cl`, the IC50 in assay [1] is more than 50 µM. Further, in assay [2], the EC50 is 6.4 µM.
Taken in the same sequence, the figures for `C=C(CC)C(=O)c1ccc(OCC(=O)Nc2ccc(Cc3ccc(N4C(=O)C5C6C=CC(C6)C5C4=O)cc3)cc2)c(Cl)c1Cl` (centres undefined) were 2.93 µM and 1.8 µM.
Taken in the same sequence, the figures for `C=C(CC)C(=O)c1ccc(OCC(=O)Nc2ccc3cc(C(=O)O)ccc3c2)c(Cl)c1Cl` were 2.93 µM and 3.7 µM.
Taken in the same sequence, the figures for `C=C(CC)C(=O)c1ccc(OCC(=O)Nc2ccc([C@]3(CC)CCC(=O)NC3=O)cc2)c(Cl)c1Cl` were 4.42 µM and 2.8 µM.
Turning to `C=C(CC)C(=O)c1ccc(OCC(=O)NO)c(Cl)c1Cl`, in assay [1], the IC50 worked out at 9.89 µM. Further, the EC50 in assay [2] came out at 4.5 µM.
Taken in the same sequence, the figures for `C=C(CC)C(=O)c1ccc(OCC(=O)Nc2ccc(O)c([N+](=O)[O-])c2)c(Cl)c1Cl` were 4.23 µM and 7.4 µM.
For `C=C(CC)C(=O)c1ccc(OCC(=O)Nc2ccc3c(c2)C(O)N=NC3O)c(Cl)c1Cl` (centres undefined), the IC50 in assay [1] is 6.58 µM. This molecule also registered an EC50 in assay [2] of 8.5 µM.
As for `C=C(CC)C(=O)c1ccc(OCC(=O)Nc2ccc3nc[nH]c3c2)c(Cl)c1Cl`, in assay [1], the IC50 came to 3.62 µM. In assay [2], this molecule returned an EC50 of 3.2 µM.
Taken in the same sequence, the figures for `C=C(CC)C(=O)c1ccc(OCC(=O)Nc2cc(OC)c(OC)cc2C(=O)O)c(Cl)c1Cl` were more than 50 µM and 21.9 µM.
In the same order, the values of `C=C(CC)C(=O)c1ccc(OCC(=O)NC2CCN(CC(=O)OC)CC2)c(Cl)c1Cl` are more than 50 µM and 10.6 µM.
Taken in the same sequence, the figures for `C=C(CC)C(=O)c1ccc(OCC(=O)NCC(=O)O)c(Cl)c1Cl` were more than 50 µM and more than 25 µM.
In the case of `CCC(C)C(=O)c1ccc(OCC(=O)O)c(Cl)c1Cl` (centres undefined), in assay [1], the IC50 was more than 50 µM. Also, the concentration for a half-maximal effect (EC50) in assay [2] is more than 25 µM.
In assay [1], `C=C(CC)C(=O)c1ccc(OCC(=O)O)c(Cl)c1Cl` [ETHACRYNIC ACID] gave an IC50 of 32.7 µM. The same molecule registered an EC50 in assay [2] of 9.9 µM.

By IC50 is commonly meant the point on the concentration scale where inhibition reaches its midpoint. Lower therefore signals greater potency in that assay. By EC50 is commonly meant the concentration at which the effect is half-maximal. A low value points to higher potency in that assay.
